Results taken from ChEMBL document CHEMBL3286322, “Synthesis and anti-cholinesterase activity of new 7-hydroxycoumarin derivatives” (Eur J Med Chem, 2014).
Active and inactive are the calls of the source. No cut-off for these calls is given here.

Columns and labels:
Cholinesterase = Cholinesterase (Equus caballus, UniProt P81908); assay: Inhibition of equine serum BChE using butyrylthiocholine iodide as substrate by spectrophotometer analysis
Summary of the method: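 Compound stocks were made in DMSO/ethanol (1:9) and diluted to final concentrations with 0.1 M potassium phosphate buffer, pH 8.0. IC50 values are mean ± SE of three independent experiments.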

[1] = Antioxidant activity assessed as ferric ion reducing activity using fe3+-TPTZ measured per gram of protein by FRAP assay; format: functional
Summary of the method: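 Reducing power measured against a FRAP reagent prepared by mixing acetate buffer (pH 3.6), 10 mM TPTZ in 40 mM HCl, and 20 mM ferric chloride hexahydrate. Test compounds act as reductants, converting the ferric tripyridyl triazine complex to the blue ferrous form, which is read colorimetrically. The method follows Benzie and Strain.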

Acetylcholinesterase [2] = molecular target: T1, Acetylcholinesterase (Electrophorus electricus, UniProt O42275); assay: Inhibition of electric eel AChE using acetylthiocholine iodide as substrate by spectrophotometer analysis
[3] = Neuroprotective activity in rat PC12 cells assessed as inhibition H2O2-induced reduction of cell viability at 5 uM after 24 hrs by MTT assay; format: functional, cell-based; settings: PC-12
Summary of the method: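 PC12 cells were differentiated in serum-free medium with NGF (50 ng/ml) for 5 days until neurite outgrowth appeared. Cells were preincubated with compound at 1, 5 or 10 for 3 h, then challenged with H2O2 (300). Viability is expressed relative to the H2O2-treated group.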

Acetylcholinesterase [4] = molecular target: T1, Acetylcholinesterase; assay: Inhibition of electric eel AChE using acetylthiocholine as substrate by Lineweavere-Burk plot
Summary of the method: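 Compound stocks were made in DMSO/ethanol (1:9) and diluted in 0.1 M potassium phosphate buffer, pH 8.0. Initial AChE velocity was measured at inhibitor levels of 0, 0.64, 1.27 and 2.55 across varied acetylthiocholine concentrations. Inhibition type was read from a Lineweaver–Burk plot, and Ki was calculated from a secondary plot.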

[5] = Neuroprotective activity in rat PC12 cells assessed as inhibition H2O2-induced reduction of cell viability at 1 to 10 uM after 24 hrs by MTT assay; format: functional, cell-based; settings: PC-12
Summary of the method: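 PC12 cells differentiated with NGF (50 ng/ml) in serum-free medium for 5 days, until neurite outgrowth was seen by microscopy. Cells were pre-incubated with compound at 1, 5 or 10 for 3 h, then exposed to H2O2 (300). Viability was expressed relative to the H2O2-only group. A reference compound was run at 5.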

[6] = Cytotoxicity against rat PC12 cells at 1 to 10 uM; format: cell-based; settings: pc-12, 10 µM

T1 sequence (O42275 whole entry): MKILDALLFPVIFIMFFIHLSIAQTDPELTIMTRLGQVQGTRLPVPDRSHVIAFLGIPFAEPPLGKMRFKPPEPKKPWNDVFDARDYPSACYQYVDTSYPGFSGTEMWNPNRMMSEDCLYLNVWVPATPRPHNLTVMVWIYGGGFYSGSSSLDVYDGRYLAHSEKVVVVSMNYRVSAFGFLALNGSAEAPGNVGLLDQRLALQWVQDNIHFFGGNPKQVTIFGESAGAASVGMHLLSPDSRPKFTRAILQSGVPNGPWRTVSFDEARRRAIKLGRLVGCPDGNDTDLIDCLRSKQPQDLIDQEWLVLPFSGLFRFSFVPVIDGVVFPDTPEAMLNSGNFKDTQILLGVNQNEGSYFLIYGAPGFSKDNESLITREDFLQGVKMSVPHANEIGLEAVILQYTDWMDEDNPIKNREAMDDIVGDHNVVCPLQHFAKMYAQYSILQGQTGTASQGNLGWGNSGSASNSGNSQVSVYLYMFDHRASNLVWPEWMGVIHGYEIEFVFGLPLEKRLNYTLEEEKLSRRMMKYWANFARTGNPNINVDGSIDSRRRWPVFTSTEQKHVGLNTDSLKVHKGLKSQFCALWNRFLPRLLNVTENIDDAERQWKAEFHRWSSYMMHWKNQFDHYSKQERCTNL
Chain of Cholinesterase (P81908 whole entry): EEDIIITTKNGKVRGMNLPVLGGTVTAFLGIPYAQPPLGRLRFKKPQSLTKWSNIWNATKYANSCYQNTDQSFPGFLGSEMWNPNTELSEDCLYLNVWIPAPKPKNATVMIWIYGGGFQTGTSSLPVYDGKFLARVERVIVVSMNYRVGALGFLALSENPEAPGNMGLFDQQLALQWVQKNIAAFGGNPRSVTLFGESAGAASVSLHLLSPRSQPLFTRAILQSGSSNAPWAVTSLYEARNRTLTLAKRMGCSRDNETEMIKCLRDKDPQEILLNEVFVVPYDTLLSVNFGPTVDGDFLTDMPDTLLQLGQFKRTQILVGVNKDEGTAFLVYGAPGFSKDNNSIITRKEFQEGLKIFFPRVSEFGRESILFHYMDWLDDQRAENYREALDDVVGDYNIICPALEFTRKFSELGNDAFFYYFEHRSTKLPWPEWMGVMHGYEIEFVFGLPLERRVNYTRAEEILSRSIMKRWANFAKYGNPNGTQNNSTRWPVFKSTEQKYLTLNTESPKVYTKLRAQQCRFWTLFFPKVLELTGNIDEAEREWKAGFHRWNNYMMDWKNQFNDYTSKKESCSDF

Structure (SMILES)	IC50 (Cholinesterase) [µM]	Activity [1] [µmol]	IC50 (Acetylcholinesterase [2]) [µM]	Activity [3]	Ki (Acetylcholinesterase [4]) [µM]	Activity [5]	Activity [6]
O=C(COc1ccc2ccc(=O)oc2c1)N1CCC(Cc2ccccc2)CC1	46	0.05	9.8	–	–	–	–
O=C(CCCOc1ccc2ccc(=O)oc2c1)N1CCN(c2ccccc2)CC1	120	1.13	3.43	–	–	–	–
O=C(CCCOc1ccc2ccc(=O)oc2c1)N1CCN(c2ccc(F)cc2)CC1	75	1.37	50	–	–	–	–
O=C1O[C@H]([C@@H](O)CO)C(O)=C1O	–	7.26	–	–	–	–	–
O=C(COc1ccc2ccc(=O)oc2c1)N1CCN(c2ccc(Cl)c(Cl)c2)CC1	120	2.01	26.8	–	–	–	–
O=c1c(O)c(-c2ccc(O)c(O)c2)oc2cc(O)cc(O)c12	–	10.8	–	Active	–	–	–
Cc1cc(=O)oc2cc(OCCCC(=O)N3CCC(O)(c4ccc(Br)cc4)CC3)ccc12	141	0.06	34.6	–	–	–	–
O=C(CCCOc1ccc2ccc(=O)oc2c1)N1CCN(c2ccc(Cl)c(Cl)c2)CC1	80	0.78	26	–	–	–	–
Cc1cc(=O)oc2cc(OCCCC(=O)N3CCN(c4ccc(Cl)c(Cl)c4)CC3)ccc12	250	0.05	4.38	–	–	–	–
O=C(COc1ccc2ccc(=O)oc2c1)N1CCN(c2ccccc2F)CC1	86	0.07	34.5	–	–	–	–
Cc1cc(=O)oc2cc(OCCCC(=O)N3CCN(c4ccc(F)cc4)CC3)ccc12	24	0.08	41.6	–	–	–	–
O=C(CCCOc1ccc2ccc(=O)oc2c1)N1CCN(c2ccccc2F)CC1	15	0.15	6.9	–	–	–	–
Cc1cc(=O)oc2cc(OCCCC(=O)N3CCN(c4ccccc4F)CC3)ccc12	29	0.1	16.4	–	–	–	–
Cc1cc(=O)oc2cc(OCCCC(=O)N3CCN(c4ccccc4)CC3)ccc12	68	0.07	20.8	–	–	–	–
Cc1cc(=O)oc2cc(OCCCC(=O)N3CCN(c4ccccc4O)CC3)ccc12	184	2.01	6.2	–	–	–	–
O=C(CCCOc1ccc2ccc(=O)oc2c1)N1CCC(O)(c2ccc(Br)cc2)CC1	180	0.03	73	–	–	–	–
O=C(COc1ccc2ccc(=O)oc2c1)NC1CCN(Cc2ccccc2)CC1	42	0.06	1.6	–	1.32	Active	Non-toxic
O=C(COc1ccc2ccc(=O)oc2c1)N1CCN(c2ccccc2)CC1	50	1.94	33	–	–	–	–
O=C(CCCOc1ccc2ccc(=O)oc2c1)N1CCN(c2ccccc2O)CC1	280	2.82	7	–	–	–	–
COc1ccc(CCNC(=O)COc2ccc3ccc(=O)oc3c2)cc1OC	163	5.43	74	–	–	–	–
O=C(CCCOc1ccc2ccc(=O)oc2c1)N1CCC(Cc2ccccc2)CC1	387	1.61	6.9	–	–	–	–
